These results are taken from publication PMC2895766 (Journal of medicinal chemistry, 2010).

One series relates to mice. The settings on record: cited from earlier work.
In series [1] the test system is α1*-, α3β4*-, α4β2-, or α4β4-nAChR. It is filed as cell-based, human. The settings on record: highest concentration tested 100 μM.
The target in series [2] is human NE transporters [h(NET)] (Homo sapiens, UniProt P23975). Briefly: Inhibition of [3H]norepinephrine uptake in HEK293 cells expressing hNET. Type of series: cell-based. The conditions noted are these: ratio of IC50 values.
The target of a further series is α4β2-nAChR (Homo sapiens, UniProt P17787+P43681). The series is described as follows: 86Rb+ efflux assay, antagonism of carbamylcholine response, SH-EP1-hα4β2 cells. It is filed as cell-based.
Series [3] has as its system nicotine-mediated antinociception (tail-flick). The series is described as follows: Tail-flick test, blockade of nicotine-induced antinociception. The settings on record: mice. Type of series: in vivo. In a few lines:
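Mice got saline or test compound 15 min before nicotine (2.5 mg/kg s.c.) and were tested 5 min after nicotine. Radiant heat was applied to the upper tail with a 10 s cutoff, and a pre-treatment control latency (2–4 s) was taken for each mouse. Blockade was scored as %MPE = [(test − control)/(10 − control)] × 100 and expressed as AD50 in mg/kg.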

human NE transporters [h(NET)], sequence (P23975 whole entry): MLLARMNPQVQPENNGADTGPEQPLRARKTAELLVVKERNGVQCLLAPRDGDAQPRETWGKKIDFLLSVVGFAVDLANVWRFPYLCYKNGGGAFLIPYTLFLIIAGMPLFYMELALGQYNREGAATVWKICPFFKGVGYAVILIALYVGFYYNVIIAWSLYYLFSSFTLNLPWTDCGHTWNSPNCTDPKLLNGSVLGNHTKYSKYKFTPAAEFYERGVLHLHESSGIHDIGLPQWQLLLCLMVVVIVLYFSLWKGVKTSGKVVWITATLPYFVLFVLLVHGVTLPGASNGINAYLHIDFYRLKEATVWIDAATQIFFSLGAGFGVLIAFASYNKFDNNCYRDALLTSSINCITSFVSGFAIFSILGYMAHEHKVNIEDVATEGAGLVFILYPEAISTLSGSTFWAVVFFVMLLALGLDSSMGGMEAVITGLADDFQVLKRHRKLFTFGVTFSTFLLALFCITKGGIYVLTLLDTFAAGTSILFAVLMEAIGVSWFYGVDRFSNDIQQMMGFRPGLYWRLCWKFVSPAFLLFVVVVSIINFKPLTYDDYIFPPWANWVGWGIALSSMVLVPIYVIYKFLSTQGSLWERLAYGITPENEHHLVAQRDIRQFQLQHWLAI
α4β2-nAChR, sequence (P43681 29-627 limits assumed): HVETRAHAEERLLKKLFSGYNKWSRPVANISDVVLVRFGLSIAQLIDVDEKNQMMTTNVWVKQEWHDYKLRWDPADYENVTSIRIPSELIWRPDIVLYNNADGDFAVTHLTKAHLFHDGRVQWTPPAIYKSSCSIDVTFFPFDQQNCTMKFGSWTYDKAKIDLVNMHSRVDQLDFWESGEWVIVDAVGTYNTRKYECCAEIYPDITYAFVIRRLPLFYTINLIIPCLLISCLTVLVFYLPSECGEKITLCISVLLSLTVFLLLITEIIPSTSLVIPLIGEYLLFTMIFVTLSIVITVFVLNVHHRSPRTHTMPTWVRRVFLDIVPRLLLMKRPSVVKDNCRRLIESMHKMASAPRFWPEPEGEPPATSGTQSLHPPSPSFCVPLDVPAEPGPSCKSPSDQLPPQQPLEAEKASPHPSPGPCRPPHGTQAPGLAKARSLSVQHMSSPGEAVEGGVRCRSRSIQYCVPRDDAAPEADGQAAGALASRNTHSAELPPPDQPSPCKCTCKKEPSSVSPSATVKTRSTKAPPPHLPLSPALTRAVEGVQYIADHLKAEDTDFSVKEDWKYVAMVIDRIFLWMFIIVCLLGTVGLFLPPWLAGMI
α4β2-nAChR, sequence (P17787 26-502): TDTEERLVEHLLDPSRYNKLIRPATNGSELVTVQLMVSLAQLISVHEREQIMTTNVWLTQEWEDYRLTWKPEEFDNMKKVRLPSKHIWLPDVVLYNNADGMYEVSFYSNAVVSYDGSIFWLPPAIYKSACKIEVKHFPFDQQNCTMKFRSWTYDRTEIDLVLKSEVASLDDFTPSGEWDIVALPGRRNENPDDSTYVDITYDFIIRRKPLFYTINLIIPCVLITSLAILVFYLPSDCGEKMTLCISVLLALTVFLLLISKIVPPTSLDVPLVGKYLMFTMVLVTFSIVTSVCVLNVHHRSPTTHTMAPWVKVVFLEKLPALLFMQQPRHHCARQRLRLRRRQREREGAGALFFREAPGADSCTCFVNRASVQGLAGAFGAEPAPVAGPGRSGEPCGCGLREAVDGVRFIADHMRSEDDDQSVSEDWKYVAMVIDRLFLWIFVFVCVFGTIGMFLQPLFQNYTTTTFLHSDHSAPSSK

Regarding `C[C@H]1NC(C)(C)CO[C@]1(O)c1cccc(Cl)c1` (racemic) [racemic hydroxybupropion], the “convulsions after i.p. administration” value in the series with mice is “induced convulsions”.

With `C[C@H]1NC(C)(C)CO[C@]1(O)c1cccc(Cl)c1` [(2R,3R)-4a, (2R,3R)-2-(3-Chlorophenyl)-3,5,5-trimethylmorpholin-2-ol, reference compound], in series [1], the “extent of antagonism at all nAChR subtypes tested” value (shortened to “extent of antagonism”) is “full antagonist”.

For the compound `C[C@@H]1NC(C)(C)CO[C@@]1(O)c1cccc(Cl)c1` [(2S,3S)-4a, (2S,3S)-2-(3-Chlorophenyl)-3,5,5-trimethylmorpholin-2-ol, reference compound], the “extent of antagonism” value in series [1] is “full antagonist”. For the same compound, the “times more potent than 2 in inhibiting NE uptake” value in series [2] is reported as 7.7 times.

On to `C[C@@H]1NC(C)(C)CO[C@@]1(O)c1cccc(F)c1` [Compound 4c, (2S,3S)-2-(3-Fluorophenyl)-3,5,5-trimethylmorpholin-2-ol], for which the “extent of antagonism” value in series [1] is on record as “block all nAChR function at an adequately high concentration”.

Turning to `C[C@@H]1NC(C)(C)CO[C@@]1(O)c1cccc(Br)c1` [Compound 4d, (2S,3S)-2-(3-Bromophenyl)-3,5,5-trimethylmorpholin-2-ol], the “extent of antagonism” value in series [1] is “block all nAChR function at an adequately high concentration”. Besides, the “selectivity for inhibition of α4β2-nAChR over NE uptake inhibition” value on α4β2-nAChR was ~ 1.7 fold.

`C[C@@H]1NC(C)(C)CO[C@@]1(O)c1cccc([N+](=O)[O-])c1` [Compound 4g, (2S,3S)-2-(3-Nitrophenyl)-3,5,5-trimethylmorpholin-2-ol]: the “extent of antagonism” value in series [1] was “block all nAChR function at an adequately high concentration”.

As to `C[C@@H]1NC(C)(C)CO[C@@]1(O)c1cccc2ccccc12` [Compound 4q, (2S,3S)-2-(Naphthalen-1-yl)-3,5,5-trimethylmorpholin-2-ol], the “fold higher activity in the tail-flick assay than (2S,3S)-4a” value in series [3] is recorded as ~ 5 fold.

`C[C@@H]1NC(C)(C)CO[C@@]1(O)c1ccc2ccccc2c1` [Compound 4r, (2S,3S)-2-(Naphthalen-2-yl)-3,5,5-trimethylmorpholin-2-ol]: the “fold higher activity in the tail-flick assay than (2S,3S)-4a” value in series [3] is ~ 5 fold.

For `CCC[C@@H]1NC(C)(C)CO[C@@]1(O)c1cccc(Cl)c1` [Compound 4t, (2S,3S)-2-(3-Chlorophenyl)-5,5-dimethyl-3-propyl-morpholin-2-ol], in series [1], the “extent of antagonism” value is recorded as “full antagonist”.
